Each structure is given as a SMILES string.

Data set [1] deals with human pancreatic cancer BxPC-3 cells. Description: Cell proliferation assay. In kind it is cell-based. The note with it: BXPC-3, 72 h. The method in brief: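 BxPC-3 cells were grown in RPMI with 10% FBS and penicillin/streptomycin at 37 °C under 5% CO2, then seeded in 96-well plates. Stocks were 1 mM (parent drug in PBS, prodrug in DMSO). Cells were exposed to 10–150 nM free or micellar test compound for 72 h. They were then fixed with 1% glutaraldehyde, stained with 0.1% crystal violet and dissolved in 10% acetic acid, with absorbance read at 595 nm. Viability was expressed as % of untreated wells.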

Data set [2] has as its system cytidine deaminase and cathepsin B. The data set is classed as in vitro ADME, human. The note with it: by 1 h; cathepsin B 5 U/mL, cytidine deaminase 15 μg/mL, pH 6.5, 37 °C.
For data set [3], the system named is tumor cells with wild-type hENT1 and deoxycytidine kinase. The settings on record: cell culture, tumor cells with wild-type hENT1 and deoxycytidine kinase ref 36; cited from earlier work.
Data set [4] is described as follows: Body weight of treated mice in the efficacy study. In kind it is in vivo. The settings on record: iv 10 mg/kg gemcitabine equivalent twice weekly for 2 weeks. The method in brief: (§1)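 Female athymic nude mice (nu/nu, 5–6 weeks) received subcutaneous BxPC-3 cells (2 × 10^6 in matrigel/RPMI) in each flank. At 50–100 mm3, mice were randomized to untreated, free parent drug in PBS, or micellar prodrug groups (4 per group). Dosing was iv 10 mg/kg parent-drug equivalent on days 0, 3, 7 and 10. Tumor volume was measured by caliper as 1/2 × length × width², and body weight was tracked. Groups were compared by t-test.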

The subject of another data set is BxPC-3 xenografts. Briefly: Antitumor efficacy study in mice bearing BxPC-3 xenografts. In kind it is in vivo. The note with it: iv 10 mg/kg gemcitabine equivalent on days 0, 3, 7, 10. The method in brief:
as §1

Data set [5] in a line: In vitro release study by dialysis method. In kind it is physicochemical. The method in brief: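 Micelles, free parent drug, or free prodrug were placed in a 20 kDa MWCO dialysis cassette against 500 mL PBS (20 mM, pH 7.4) at 37 °C. The sink was refreshed at each sampling. Free prodrug was taken from a 6 mM Tween 80/ethanol (1:4) stock and diluted in HEPES saline to a final 100 μM. Cassette contents were sampled over time and quantified by HPLC. Ct/C0 = e^–kt was fitted by nonlinear regression, and t1/2 = 0.693/k.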

The nature of data set [6]: Pharmacokinetic study in mice bearing BxPC-3 xenografts. In kind it is in vivo. The method in brief: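 Female nude mice carried BxPC-3 subcutaneous xenografts of 100–300 mm3 (3 per group). Mice received iv 25 mg/kg parent-drug equivalent as free drug in PBS, free prodrug in Tween 80/ethanol:PBS (1:4), or micelles. Retro-orbital blood was taken at 3–90 min. Samples were quenched with acetic acid, precipitated with acetonitrile, and analyzed by HPLC with internal standards for prodrug, parent and deaminated metabolite. t1/2, CLT and Vd,ss came from noncompartmental analysis.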

[7] abbreviates: female, athymic nude (nu/nu), mouse, plasma, iv, 25 mg/kg.

In general, EC50 refers to the concentration at which the effect is half-maximal. What is called AUC is the area under the concentration-time curve, a measure of exposure. One may read the Vd as the apparent volume that relates the amount in the body to the concentration in plasma or blood. For `Nc1ccn([C@@H]2O[C@H](CO)[C@@H](O)C2(F)F)c(=O)n1` [gemcitabine, 2′,2′-difluorocytidine], the EC50 in data set [1] stood at 25 nM. The “conversion to dFdU” value in data set [2] was found to be 80%. The EC50 entry in data set [3] is recorded as “low nanomolar range”. For the same compound, in data set [4], the “body weight / overt toxicity” value is “no overt toxicity”. Further, the “effect on tumor growth” value in the data set on BxPC-3 xenografts is given as “unable to arrest the tumor growth”. In addition, the “release half-life (t1/2,release)” value in data set [5] (dialysis) is recorded as “about 15 min”. In data set [5] (dialysis 20 kDa MWCO, PBS pH 7.4, 37 °C, 0.693/k), the “t1/2,release” value is 14.4 min. The same compound returned a release rate constant in data set [5] (dialysis 20 kDa MWCO, PBS pH 7.4, 37 °C, free GemC18 in Tween 80/ethanol) of 2.920 h^–1. For the same compound, in data set [6] (setting [7]), the AUC is 18.8 µM·h and the Vd was 1.06 ± 0.132 L/kg. In data set [6] (plasma gemcitabine, iv 25 mg/kg, mice), the CLT of gemcitabine amounted to 84.0 ± 4.0 mL/min/kg.
